Reference: ChEMBL document CHEMBL4602735, “Discovery of (1H-Pyrazolo[3,4-c]pyridin-5-yl)sulfonamide Analogues as Hepatitis B Virus Capsid Assembly Modulators by Conformation Constraint” (J Med Chem, 2020)
pEC50: −log10 of the molar value. Converted amounts (≈) assume the structure as drawn. The source made the active and inactive calls. The calls are words filed in the database; no cut-off is given here.

Key:
[1] = Solubility in pH 5.8 phosphate buffer at 1 mg at 25 degC by HPLC analysis; type: physicochemical
Procedure, shortened: (§1)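 Solubility determined in water or 0.067 M phosphate buffer at pH 5.8, 6.8 and 7.4. Values are reported in mg/mL; ND means below the detection limit.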

[2] = Solubility in water at 1 mg at 25 degC by HPLC analysis; type: physicochemical; procedure, shortened: as §1
[3] = Solubility in pH 7.4 phosphate buffer at 1 mg at 25 degC by HPLC analysis; type: physicochemical; procedure, shortened: as §1
[4] = Solubility in pH 6.8 phosphate buffer at 1 mg at 25 degC by HPLC analysis; type: physicochemical; procedure, shortened: as §1
[5] = Cytotoxicity in human HepAD38 cells assessed as induction of cell killing; type: cell-based
Hepatitis B virus [6] = assay: Induction of capsid assembly of recombinant HBV core protein 149 (1 to 149 residues) assessed as capsid peak AUC/Cp dimer peak AUC at 10 uM incubated overnight by UV detector based analysis (reference value: 0.59)
Procedure, shortened: (§2)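 Core protein N-terminal domain Cp149 (aa 1-149, 5 μM) incubated with compound (10 μM) or DMSO overnight at 37 °C in 150 mM NaCl, 50 mM HEPES, pH 7.4. Assembly is read by EM and by size-exclusion chromatography. In SEC, capsids elute early (about 1.08 mL) and dimers late (about 1.97 mL). Peak AUCs and the capsid/dimer AUC ratio are calculated.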

Hepatitis B virus [7] = assay: Induction of capsid assembly of recombinant HBV core protein 149 (1 to 149 residues) assessed as capsid peak AUC at 10 uM incubated overnight by UV detector based analysis (reference value: 0.96); procedure, shortened: as §2
Hepatitis B virus [8] = assay: Induction of capsid assembly of recombinant HBV core protein 149 (1 to 149 residues) at 10 uM incubated overnight by SEC analysis; procedure, shortened: as §2
Hepatitis B virus [9] = assay: Induction of capsid assembly of recombinant HBV core protein 149 (1 to 149 residues) at 10 uM incubated overnight by electron microscopy; procedure, shortened: as §2
Hepatitis B virus [10] = assay: Induction of capsid assembly of recombinant HBV core protein 149 (1 to 149 residues) assessed as Cp dimer peak AUC at 10 uM incubated overnight by UV detector based analysis (reference value: 1.63); procedure, shortened: as §2
Hepatitis B virus [11] = assay: Antiviral activity against HBV infected in human HepAD38 cells assessed as reduction in viral DNA levels incubated for 6 days by PCR analysis; type: functional, organism-based; conditions: HePAD38, 144 h
Hepatitis B virus [12] = assay: Antiviral activity against multidrug-resistant HBV infected in human HepG2.1403F cells assessed as reduction in viral replication incubated for 6 days by PCR analysis; type: functional, organism-based; conditions: 144 h
Procedure, shortened: (§3)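 Wild-type HBV replication measured in HepAD38 and HepG2.2.15 cells, lamivudine/entecavir-resistant HBV in HepG2.A64 cells (rtL180M+rtT184L+rtM204V) and multidrug-resistant HBV in HepG2.1403F cells (rtL180M+rtM204V+rtS202G+rtN236T). Read-out is reduction of HBV DNA. EC50 is reported as mean ± SD.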

[13] = Cytotoxicity in human HepG2 cells assessed as induction of cell killing; type: cell-based
Hepatitis B virus [14] = assay: Antiviral activity against HBV infected in human HepG2.A64 cells containing reverse transcriptase L180M/T184L/M204V mutant assessed as reduction in viral replication incubated for 6 days by PCR analysis; type: functional, organism-based; conditions: HepG2.A64, 144 h; procedure, shortened: as §3
Hepatitis B virus [15] = assay: Antiviral activity against HBV infected in human HepG2.2.15 cells assessed as reduction in viral DNA levels incubated for 6 days by PCR analysis; type: functional, organism-based; conditions: HepG2 2.2.15, 144 h
HepG2 2.2.15 = assay: Inhibition of reverse transcriptase in HBV infected in human HepG2.2.15 cells assessed as induction of intracellular viral RNA accumulation at 2 uM for 4 days by qPCR or qRT-PCR relative to control; type: cell-based; conditions: Hepatitis B virus
[16] = Stability in pH 6.8 buffer assessed as compound remaining level at 37 degC by HPLC analysis; type: physicochemical
Procedure, shortened: (§4)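 Prodrug incubated in buffer (0.1 M HCl, pH 5.8, 6.8 or 7.4) at 37 °C; percent of compound remaining determined by HPLC; remaining percentage reported after 3 h, stability meaning no hydrolysis after 2 h.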

[17] = Half life in mouse plasma by HPLC analysis; type: ADME, cell-free
Procedure, shortened: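 Prodrug incubated in plasma at 37 °C, with percent remaining determined by HPLC to derive half-life.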

[18] = Stability in pH 7.4 buffer assessed as compound remaining level at 37 degC by HPLC analysis; type: physicochemical; procedure, shortened: as §4
Hepatitis B virus [19] = assay: Antiviral activity against HBV infected in human HepAD38 cells assessed as inhibition of intracellular total viral RNA accumulation at 2 uM for 4 days by qPCR or qRT-PCR relative to control; type: functional
Procedure, shortened: (§5)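 HepAD38 or HepG2.2.15 cells were treated at 2 µM for 4 days, with medium replaced every 2 days. Intracellular and extracellular DNA and RNA were quantified by qPCR or qRT-PCR, and HBeAg and HBsAg by ELISA. Results were compared with DMSO vehicle as mean ± SD, using a two-tailed t-test.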

Hepatitis B virus [20] = assay: Antiviral activity against HBV infected in human HepAD38 cells assessed as inhibition of intracellular viral RNA accumulation at 2 uM for 4 days by qPCR or qRT-PCR relative to control; type: functional, organism-based; procedure, shortened: as §5
Hepatitis B virus [21] = assay: Inhibition of HBsAg secretion in HBV infected human HepAD38 cells at 2 uM for 4 days by ELISA; type: functional, organism-based; procedure, shortened: as §5
Hepatitis B virus [22] = assay: Inhibition of HBeAg secretion in HBV infected human HepG2.2.15 cells at 2 uM for 4 days by ELISA relative to control; type: functional, organism-based; conditions: HepG2 2.2.15; procedure, shortened: as §5
Hepatitis B virus [23] = assay: Antiviral activity against HBV infected in human HepAD38 cells assessed as inhibition of intracellular viral DNA accumulation at 2 uM for 4 days by qPCR or qRT-PCR relative to control; type: functional, organism-based; procedure, shortened: as §5
Hepatitis B virus [24] = assay: Antiviral activity against HBV infected in human HepG2.2.15 cells assessed as inhibition of intracellular viral DNA accumulation at 2 uM for 4 days by qPCR or qRT-PCR relative to control; type: functional, organism-based; conditions: HepG2 2.2.15; procedure, shortened: as §5
Hepatitis B virus [25] = assay: Inhibition of HBsAg secretion in HBV infected human HepG2.2.15 cells at 2 uM for 4 days by ELISA; type: functional, organism-based; conditions: HepG2 2.2.15; procedure, shortened: as §5
[26] = Stability in pH 5.8 buffer assessed as compound remaining level at 37 degC by HPLC analysis; type: physicochemical; procedure, shortened: as §4
[27] = Intrinsic clearance in human liver microsomes; type: ADME, Microsome; conditions: read-out: CLH
[28] = Intrinsic clearance in mouse liver microsomes; type: ADME, Microsome; conditions: read-out: CLH
Hepatitis B virus [29] = assay: Antiviral activity against HBV infected in human HepG2.2.15 cells assessed as inhibition of intracellular viral RNA accumulation at 2 uM for 4 days by qPCR or qRT-PCR relative to control; type: functional, organism-based; conditions: HepG2 2.2.15; procedure, shortened: as §5
[30] = Selectivity index, ratio of CC50 for cytotoxicity in human HepAD38 cells assessed as induction of cell killing to EC50 for antiviral activity against HBV infected in human HepAD38 cells assessed as reduction in viral DNA levels incubated for 6 days by PCR analysis; type: toxicity, cell-based; conditions: read-out: Ratio CC50/EC50
[31] = phosphate buffer, read-out: solubility

## Cc1cc(Nc2nn(C3CC3)c3cnc(S(=O)(=O)N4CCC(OC(=O)CN(C)C)CC4)cc23)ccc1F.Cl
[1]
  solubility: 6750 µg/mL
[2]
  solubility: 6900 µg/mL
[3]
  solubility: 16 µg/mL
[4]; [31]
  solubility: 40 µg/mL

## Cc1cc(Nc2nn(C3CC3)c3cnc(S(=O)(=O)N4CCC(OC(=O)CN(C)C)CC4)cc23)ccc1F
[2]
  solubility: 710 µg/mL (≈ 1340 µM)

## O=S(=O)(c1ccc2c(c1)c(Nc1cc(F)c(F)c(F)c1)nn2C1CC1)N1CCC(O)CC1
[5]
  CC50: 100000 nM
Hepatitis B virus [6]
  AUC: 1.43
Hepatitis B virus [7]
  AUC: 0.56
Hepatitis B virus [8]
  Activity: Active
Hepatitis B virus [9]
  Activity: Active
Hepatitis B virus [10]
  AUC: 0.39
Hepatitis B virus [11]
  pEC50: 6.57

## C=C1[C@H](CO)[C@@H](O)C[C@@H]1n1cnc2c(=O)[nH]c(N)nc21
Hepatitis B virus [12]
  pEC50: < 5.00
[13]
  CC50: 42100 nM
Hepatitis B virus [11]
  pEC50: 7.96
Hepatitis B virus [14]
  pEC50: < 5.00

## Nc1ccn([C@@H]2CS[C@H](CO)O2)c(=O)n1 [LAMIVUDINE]
Hepatitis B virus [15]
  pEC50: 8.42
Hepatitis B virus [12]
  pEC50: < 5.00
HepG2 2.2.15
  inhibition: Active
[13]
  CC50: > 100000 nM
Hepatitis B virus [11]
  pEC50: 7.15
Hepatitis B virus [14]
  pEC50: < 5.00

## C[C@H](Cn1cnc2c(N)ncnc21)OCP(=O)(O)O [TENOFOVIR ANHYDROUS]
Hepatitis B virus [12]
  pEC50: 5.60
[13]
  CC50: 15000 nM
Hepatitis B virus [11]
  pEC50: 8.00
Hepatitis B virus [14]
  pEC50: 6.08

## Cc1cc(Nc2nn(C3CC3)c3cnc(S(=O)(=O)N4CCC(OC(=O)[C@@H](N)C(C)C)CC4)cc23)ccc1F.O=C(O)C(F)(F)F
[16]
  Stability: Unstable
[17]
  half-life: 18 h
[18]
  Stability: Stable

## CC(=O)O.Cc1cc(Nc2nn(C3CC3)c3cnc(S(=O)(=O)N4CCC(OC(=O)CN(C)C)CC4)cc23)ccc1F
[2]
  solubility: 1110 µg/mL
[4]; BLD = below limit of detection
  solubility: Bld

## CCOC(=O)C1=C(CN2CCOCC2)NC(c2nccs2)=NC1c1ccc(F)cc1Br (stereo unspecified)
Hepatitis B virus [15]
  pEC50: 8.18
Hepatitis B virus [19]
  inhibition: Active
Hepatitis B virus [20]
  inhibition: Active
Hepatitis B virus [21]
  inhibition: inactive
Hepatitis B virus [22]
  inhibition: Active
Hepatitis B virus [23]
  inhibition: Active
Hepatitis B virus [12]
  pEC50: 7.38
Hepatitis B virus [24]
  inhibition: Active
Hepatitis B virus [11]
  pEC50: 7.89
Hepatitis B virus [25]
  inhibition: inactive
Hepatitis B virus [14]
  pEC50: 8.20

## Cc1cc(Nc2nn(C3CC3)c3cnc(S(=O)(=O)N4CCC(OC(=O)CN)CC4)cc23)ccc1F.O=C(O)C(F)(F)F
[16]
  Stability: 67.6%
[26]
  Stability: 88.3%
[17]
  half-life: 1.29 h
[18]
  Stability: 74.2%

## CS(=O)(=O)O.CS(=O)(=O)O.Cc1cc(Nc2nn(C3CC3)c3cnc(S(=O)(=O)N4CCC(OC(=O)CN(C)C)CC4)cc23)ccc1F
[1]
  solubility: 7080 µg/mL
[2]
  solubility: 7900 µg/mL
[3]
  solubility: 230 µg/mL
[4]; [31]
  solubility: 7690 µg/mL

## Cc1cc(Nc2nn(C3CC3)c3cnc(S(=O)(=O)N4CCOCC4)cc23)ccc1F
[5]
  CC50: > 100000 nM
[27]
  microsomal CLint: 38 µL/min/mg
[28]
  microsomal CLint: 53.5 µL/min/mg
Hepatitis B virus [11]
  pEC50: 7.38

## Cc1cc(Nc2nn(C3CC3)c3cnc(S(=O)(=O)N4CCC(OC(=O)CN(C)C)CC4)cc23)ccc1F.O=C(O)/C=C\C(=O)O
[1]
  solubility: 7930 µg/mL
[2]
  solubility: 4200 µg/mL
[4]; BLD = below limit of detection
  solubility: Bld

## Cc1cc(Nc2nn(C3CC3)c3ccc(S(=O)(=O)N4CCOCC4)cc23)ccc1F
[5]
  CC50: > 100000 nM
[27]
  microsomal CLint: 41 µL/min/mg
[28]
  microsomal CLint: 26.9 µL/min/mg
Hepatitis B virus [11]
  pEC50: 7.24

## O=S(=O)(c1cc2c(Nc3ccc(F)c(C(F)F)c3)nn(C3CC3)c2cn1)N1CCC(O)CC1
Hepatitis B virus [15]
  pEC50: 7.38
[5]
  CC50: > 100000 nM
Hepatitis B virus [20]
  inhibition: Active
Hepatitis B virus [29]
  inhibition: Active
Hepatitis B virus [21]
  inhibition: inactive
Hepatitis B virus [23]
  inhibition: Active
Hepatitis B virus [12]
  pEC50: 7.89
[13]
  CC50: > 100000 nM
[30]
  selectivity ratio at 144 h: > 1410
[28]
  microsomal CLint: 6.9 µL/min/mg
Hepatitis B virus [24]
  inhibition: Active
Hepatitis B virus [11]
  pEC50: 7.15
Hepatitis B virus [25]
  inhibition: inactive
Hepatitis B virus [14]
  pEC50: 8.66

## O=S(=O)(c1ccc2c(c1)c(Nc1ccc(F)c(F)c1)nn2C1CC1)N1CCC(O)CC1
[5]
  CC50: 75000 nM
[30]
  selectivity ratio at 144 h: 625
Hepatitis B virus [11]
  pEC50: 6.92

## O=S(=O)(c1ccc2c(c1)c(Nc1ccc(F)c(Cl)c1)nn2C1CC1)N1CCC(O)CC1
[5]
  CC50: 18300 nM
[30]
  selectivity ratio at 144 h: 96
Hepatitis B virus [11]
  pEC50: 6.72
